According to ChEMBL document CHEMBL1144725, “Seco-terpenoids and other constituents from Elateriospermum tapos” (J Nat Prod, 2008):
In brackets after ≈: the same amount, converted by molar mass. Activity calls are given as the source filed them. The rule behind the calls is not given here.

Key:
Cancer cell lines = test: Cytotoxicity against human breast cancer cells at 10 ug/mL; format: functional, cell-based
NCI-H187 [1] = test: Cytotoxicity against human NCI-H187 cells at 10 ug/mL; format: functional, cell-based
KB = test: Cytotoxicity against human KB cells; format: functional, cell-based
NCI-H187 [2] = test: Cytotoxicity against human NCI-H187 cells; format: functional, cell-based
[3] = Cytotoxicity against human breast cancer cells; format: functional, cell-based; details: Cancer cell lines
[4] = test system: Mycobacterium tuberculosis; test: Antimycobacterial activity against Mycobacterium tuberculosis H37Ra by microplate alamar blue assay; format: functional
Method in brief: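 Microplate Alamar Blue assay against Mycobacterium tuberculosis H37Ra, with isoniazid and kanamycin sulfate as reference drugs.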

## COc1ccc(-c2cc(=O)c3c(O)cc(O)c(-c4cc(-c5cc(=O)c6c(O)cc(OC)cc6o5)ccc4O)c3o2)cc1
Cancer cell lines
  Activity: inactive
NCI-H187 [1]
  Activity: inactive

## CC1(C)CC[C@]2(C(=O)O)CC=C3[C@]4(C)CC[C@H]5C(C)(C)[C@@H](O)CC[C@]5(C)[C@H]4CC[C@@]3(C)[C@@H]2C1
Cancer cell lines
  Activity: inactive
NCI-H187 [1]
  Activity: inactive

## C=C[C@@]1(C)C(=O)C=C2C(=CC[C@@H]3C(C)(C)[C@H](O)C(=O)C[C@@]23C)[C@H]1O
Cancer cell lines
  Activity: inactive
NCI-H187 [1]
  Activity: inactive

## O=c1cc(-c2ccc(O)c(-c3c(O)cc(O)c4c(=O)cc(-c5ccc(O)cc5)oc34)c2)oc2cc(O)cc(O)c12
Cancer cell lines
  Activity: inactive
NCI-H187 [1]
  Activity: inactive

## C=C(C)[C@@H]1CC[C@]2(C)CC[C@]3(C)[C@H](CC[C@@H]4[C@@]5(C)CC[C@H](O)C(C)(C)[C@@H]5CC[C@]43C)[C@@H]12
Cancer cell lines
  Activity: inactive
NCI-H187 [1]
  Activity: inactive

## C=Cc1c(C)c(O)cc2c1CCC(C(C)(C)C(=O)O)[C@@]2(C)CC(=O)O (stereo partly specified)
Cancer cell lines
  Activity: inactive
NCI-H187 [1]
  Activity: inactive

## Cc1c2ccncc2c(C)c2c1[nH]c1ccccc12 [ELLIPTECINE]
KB
  IC50: 0.41 µg/mL (≈ 1.66 µM)
NCI-H187 [2]
  IC50: 0.52 µg/mL (≈ 2.11 µM)
[3]
  IC50: 0.13 µg/mL (≈ 0.528 µM)

## CC1(C)[C@H](O)[C@@H](O)C[C@]2(C)[C@@H]1CC[C@]13C=C[C@](C)(C1)C(=O)C[C@H]32
Cancer cell lines
  Activity: inactive
NCI-H187 [1]
  Activity: inactive

## C=C(C)[C@H]1CC[C@]2(C)[C@H]3CC[C@@H]4[C@@]5(C)CC[C@H](O)C(C)(C)[C@@H]5CC[C@@]4(C)[C@]3(C)CC[C@@H]12
Cancer cell lines
  Activity: inactive
NCI-H187 [1]
  Activity: inactive

## COC(=O)C[C@@]1(C)C(C(C)(C)C(=O)OC)CC[C@@]2(C)C3=CC[C@@]4(C(=O)O)CCC(C)(C)CC4[C@]3(C)CCC12 (stereo partly specified)
[4]
  MIC: 3.13 µg/mL (≈ 5.9 µM)
NCI-H187 [2]
  IC50: 4.65 µg/mL (≈ 8.76 µM)
[3]
  IC50: 7.08 µg/mL (≈ 13.3 µM)

## C=C[C@]1(C)C=C2CC[C@@H]3C(C)(C)[C@H](O)C(=O)C[C@@]3(C)[C@@H]2C[C@@H]1O
Cancer cell lines
  Activity: inactive
NCI-H187 [1]
  Activity: inactive

## C=C(C)[C@@H]1CC[C@]2(C)CC[C@]3(C)[C@H](CC[C@@H]4[C@@]5(C)CC[C@H](OC(C)=O)C(C)(C)[C@@H]5CC[C@]43C)[C@@H]12
Cancer cell lines
  Activity: inactive
NCI-H187 [1]
  Activity: inactive

## CC(=O)O[C@H]1CC[C@]2(C)[C@H]3CC[C@]4(C)C(=CC[C@@]5(C(=O)O)CCC(C)(C)C[C@H]54)[C@]3(C)CC[C@H]2C1(C)C
Cancer cell lines
  Activity: inactive
NCI-H187 [1]
  Activity: inactive

## COc1cc(O)c2c(=O)cc(-c3ccc(OC)c(-c4c(O)cc(O)c5c(=O)cc(-c6ccc(O)cc6)oc45)c3)oc2c1
Cancer cell lines
  Activity: inactive
NCI-H187 [1]
  Activity: inactive

## NC[C@H]1O[C@H](O[C@H]2[C@H](O)[C@@H](O[C@H]3O[C@H](CO)[C@@H](O)[C@H](N)[C@H]3O)[C@H](N)C[C@@H]2N)[C@H](O)[C@@H](O)[C@@H]1O.O=S(=O)(O)O [KANAMYCIN SULFATE]
[4]
  MIC: 1.25 µg/mL

## NNC(=O)c1ccncc1 [ISONIAZID]
[4]
  MIC: 0.05 µg/mL (≈ 0.365 µM)

## COc1cc(O)c2c(=O)cc(-c3ccc(O)c(-c4c(O)cc(O)c5c(=O)cc(-c6ccc(O)cc6)oc45)c3)oc2c1
Cancer cell lines
  Activity: inactive
NCI-H187 [1]
  Activity: inactive

## COC(=O)C(C)(C)C1CC[C@@]2(C)C3=CC[C@@]4(C(=O)O)CCC(C)(C)CC4[C@]3(C)CCC2[C@@]1(C)CC(=O)O (stereo partly specified)
Cancer cell lines
  Activity: inactive
NCI-H187 [1]
  Activity: inactive
